# Measured values of several laboratories.
# Lines come from different studies, so protocols differ.
SMILES,tested on,assay,test system,setting,endpoint,result
CC(C)[C@]12O[C@H]1[C@@H]1O[C@]13[C@]1(O[C@H]1C[C@H]1C4=C(CC[C@@]13C)C(=O)OC4)[C@@H]2O,,,"SCID mouse, plasma","intravenous, 0.6 mg/kg",MRT,28.8 min
COc1ccc(NC(=O)N2CCCCN3[C@H](CN(C)C)[C@H](c4ccc(C#Cc5ccccc5)cc4)[C@@H]3C2)cc1,HepG2,"cell growth or viability, ATP luminescence",,72 h,CC50,6.08 µM
CC(=O)c1c(C)c2cnc(Nc3ccc(C4CCN(CCS(C)(=O)=O)CC4)cn3)nc2n(C2CCCC2)c1=O,,metabolic stability,"human, liver microsomes",,half-life,28.6 min
Cc1[nH]c(C)c(S(=O)(=O)Nc2ccc(S(F)(F)(F)(F)F)c(Cl)c2)c1C(=O)N1CCC(F)(F)C1,,metabolic stability,"human, liver microsomes",,half-life,13 min
c1ccc2c(c1)[I+]c1ccccc1-2,HepG2,"cell growth or viability, ATP luminescence",,72 h,CC50,1.28 µM
CC(C)=CCC[C@](C)(O[C@@H]1O[C@H](CO)[C@@H](O)[C@H](O)[C@H]1O)[C@H]1CC[C@]2(C)[C@@H]1[C@H](O)C[C@@H]1[C@@]3(C)CC[C@H](O)C(C)(C)[C@@H]3CC[C@]12C,,,"mouse, plasma","intravenous, 2 mg/kg",MRT,510 min
CC(C)CC(=O)OC[C@H]1O[C@@](C#N)(c2ccc3c(N)ncnn23)[C@H](O)[C@@H]1O,,metabolic stability,"human, plasma",5 µM,half-life,7.93 min
CC(C)(C)[C@H](NC(=O)C(F)(F)F)C(=O)N1C[C@H]2[C@@H]([C@H]1C(=O)N[C@H](C#N)C[C@@H]1CCNC1=O)C2(C)C,Huh-7,cell growth or viability,,,CC50,> 100 µM
CCOC(=O)c1c(NC(=O)CNC(C)C)sc2c1CCCCC2,,,"male mouse, plasma","intraperitoneal, 100 mg/kg, single dose",MRT(0-inf),247 min
N#C[C@@]1(n2ccc(N)nc2=O)O[C@H](CO)[C@@H](O)[C@H]1O,Huh-7,cell growth or viability,,,CC50,99.5 µM
CC[C@H](C)[C@H](NC(=O)[C@H](Cc1ccccc1)NC(=O)[C@H](CCC(=O)O)NC(=O)[C@H](CCCCN)NC(=O)[C@H](C)NC(=O)[C@H](C)NC(=O)[C@H](CCC(N)=O)NC(=O)CNC(=O)[C@H](CCC(=O)O)NC(=O)[C@H](CC(C)C)NC(=O)[C@H](Cc1ccc(O)cc1)NC(=O)[C@H](CO)NC(=O)[C@H](CO)NC(=O)[C@@H](NC(=O)[C@H](CC(=O)O)NC(=O)[C@H](CO)NC(=O)[C@@H](NC(=O)[C@H](Cc1ccccc1)NC(=O)[C@@H](NC(=O)CNC(=O)[C@H](CCC(=O)O)NC(=O)[C@H](C)NC(=O)N(N)Cc1c[nH]cn1)[C@@H](C)O)[C@@H](C)O)C(C)C)C(=O)N[C@@H](C)C(=O)N[C@@H](Cc1c[nH]c2ccccc12)C(=O)N[C@@H](CC(C)C)C(=O)N[C@H](C(=O)N[C@@H](CCCNC(=N)N)C(=O)NCC(=O)N[C@@H](CCCNC(=N)N)C(=O)NCC(=O)O)C(C)C,,,"male CD-1 mouse, plasma","intravenous, 1 mg/kg, single dose",MRT,8.4 min
